What was measured:
Cannabinoid receptor 1 [1] = target: T1, Cannabinoid receptor 1 (Homo sapiens, UniProt P21554); experiment: Displacement of [3H]CP-55940 from human CB1 receptor expressed in CHO cell membrane after 90 mins by scintillation counting analysis; type: cell membranes
Outline: (§1)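 Membranes from CHO cells stably expressing human CB₁ (G418-maintained), suspended in 50 mM Tris-HCl, 0.5% BSA, 5 mM MgCl₂, 2.5 mM EDTA, pH 7.4. Displacement of 0.5 nM [³H]CP-55,940 by 1 nM–10 μM compound, 90 min, 30 °C. Filtration on GF/C, scintillation counting. Cheng-Prusoff Ki, LIGAND fitting; mean SEM, n = 4.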

Homo sapiens = species on record: Homo sapiens; experiment: Selectivity index, ratio of Ki for human CB1 receptor to Ki for human CB2 receptor
Cannabinoid receptor 1 [2] = target: T1, Cannabinoid receptor 1; experiment: Displacement of [3H]CP-55940 from human CB1 receptor expressed in CHO cell membrane at > 10 uM after 90 mins by scintillation counting analysis; type: cell membranes; outline: as §1
Cannabinoid receptor 2 [3] = target: T2, Cannabinoid receptor 2 (Homo sapiens, UniProt P34972); experiment: Displacement of [3H]CP-55940 from human CB2 receptor expressed in CHO cell membrane after 60 mins by scintillation counting analysis; type: cell membranes
T2 sequence (P34972 whole entry): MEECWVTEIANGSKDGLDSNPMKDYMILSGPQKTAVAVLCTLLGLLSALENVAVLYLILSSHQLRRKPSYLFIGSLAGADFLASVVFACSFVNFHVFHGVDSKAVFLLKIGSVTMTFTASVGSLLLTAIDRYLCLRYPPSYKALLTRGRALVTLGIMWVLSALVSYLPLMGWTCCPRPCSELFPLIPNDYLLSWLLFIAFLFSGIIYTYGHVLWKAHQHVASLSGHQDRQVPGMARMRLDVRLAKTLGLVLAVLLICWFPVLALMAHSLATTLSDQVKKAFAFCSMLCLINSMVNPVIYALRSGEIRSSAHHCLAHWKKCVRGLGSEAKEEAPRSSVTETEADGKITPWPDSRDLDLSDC
Outline: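 Human CB₂-expressing CHO cell membranes in 50 mM Tris-HCl, 0.5% BSA, 5 mM MgCl₂, 1 mM EDTA, pH 7.4. Binding of 0.5 nM [³H]CP-55,940 competed with 1 nM–10 μM compound for 60 min at 30 °C, then GF/C filtration and scintillation counting. Ki by Cheng-Prusoff from IC50; mean SEM of n = 4.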

Cannabinoid receptor 2 [4] = target: T2, Cannabinoid receptor 2; experiment: Inverse agonist activity at human CB2 receptor expressed in CHO cell membrane assessed as increase in forskolin-stimulated cAMP production at 10 uM by scintillation counting analysis relative to WIN55212-2
Outline: (§2)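 Whole hCB₂ CHO cells (1 × 10⁶/assay) in HEPES-buffered saline with glucose, pH 7.4, preincubated 10 min at 37 °C with 0.5 mM Ro 20-1724. Compound at 1 or 10 μM with 1 μM forskolin. Stopped with cold 6% TCA, ether-extracted; cAMP measured by [³H]cAMP competition binding with adrenal binding protein. Expressed as % increase versus WIN 55,212-2 (set −100%); n = 4.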

Cannabinoid receptor 1 [5] = target: Cannabinoid receptor 1 (Rattus norvegicus, UniProt P20272); experiment: Displacement of [3H]CP-55940 from Sprague-Dawley rat brain CB1 receptor after 90 mins by scintillation counting analysis
Sequence of Cannabinoid receptor 1 (Rattus norvegicus, UniProt P20272) (P20272 whole entry): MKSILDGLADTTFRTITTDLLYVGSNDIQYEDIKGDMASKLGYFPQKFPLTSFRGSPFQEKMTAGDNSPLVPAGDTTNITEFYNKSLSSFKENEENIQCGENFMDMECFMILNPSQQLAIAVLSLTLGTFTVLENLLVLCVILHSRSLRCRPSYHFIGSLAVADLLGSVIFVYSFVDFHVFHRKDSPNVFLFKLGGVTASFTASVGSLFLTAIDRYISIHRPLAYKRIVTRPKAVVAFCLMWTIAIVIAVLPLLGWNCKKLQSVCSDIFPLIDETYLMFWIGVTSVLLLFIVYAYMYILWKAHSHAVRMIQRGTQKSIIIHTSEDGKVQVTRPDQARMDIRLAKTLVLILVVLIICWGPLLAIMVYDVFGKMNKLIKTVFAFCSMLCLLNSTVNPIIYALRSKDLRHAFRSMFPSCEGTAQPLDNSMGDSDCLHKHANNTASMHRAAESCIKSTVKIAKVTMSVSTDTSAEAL
Outline: (§3)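 Competition with [³H]CP-55,940 (1.0 nM stated in rat CB₁ section; 0.5 nM in general protocol) against 1 nM–10 μM compound, 90 min at 30 °C. GF/C filtration, scintillation counting. Ki via Cheng-Prusoff; mean SEM, n = 4.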

Cannabinoid receptor 2 [6] = target: T3, Cannabinoid receptor 2 (Rattus norvegicus, UniProt Q9QZN9); experiment: Displacement of [3H]CP-55940 from Sprague-Dawley rat spleen CB2 receptor after 60 mins by scintillation counting analysis
T3 sequence (Q9QZN9 whole entry): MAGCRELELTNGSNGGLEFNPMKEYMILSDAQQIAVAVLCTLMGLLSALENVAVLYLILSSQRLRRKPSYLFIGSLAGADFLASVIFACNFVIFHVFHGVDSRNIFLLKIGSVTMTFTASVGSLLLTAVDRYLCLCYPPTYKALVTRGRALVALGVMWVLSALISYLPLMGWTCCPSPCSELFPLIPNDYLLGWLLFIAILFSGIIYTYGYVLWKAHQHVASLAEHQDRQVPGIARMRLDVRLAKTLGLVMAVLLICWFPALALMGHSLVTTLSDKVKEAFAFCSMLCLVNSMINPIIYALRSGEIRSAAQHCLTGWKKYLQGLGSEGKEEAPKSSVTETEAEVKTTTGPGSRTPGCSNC
Outline: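 Competed against 0.5 nM [³H]CP-55,940 using 1 nM–10 μM compound for 60 min at 30 °C. Bound ligand collected on GF/C filters and counted. Ki from IC50 by Cheng-Prusoff; mean SEM of n = 4.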

Cannabinoid receptor 2 [7] = target: T2, Cannabinoid receptor 2; experiment: Inverse agonist activity at human CB2 receptor expressed in CHO cell membrane assessed as increase in forskolin-stimulated cAMP production at 1 uM by scintillation counting analysis relative to WIN55212-2; outline: as §2
[8] = target: Cannabinoid receptor 1 (Rattus norvegicus) (UniProt P20272); experiment: Displacement of [3H]CP-55940 from Sprague-Dawley rat brain CB1 receptor at > 10 uM after 90 mins by scintillation counting analysis; outline: as §3
Sequence of Cannabinoid receptor 1 (Rattus norvegicus) (P20272 whole entry): as the sequence (P20272 whole entry) above

T1 sequence (P21554 whole entry): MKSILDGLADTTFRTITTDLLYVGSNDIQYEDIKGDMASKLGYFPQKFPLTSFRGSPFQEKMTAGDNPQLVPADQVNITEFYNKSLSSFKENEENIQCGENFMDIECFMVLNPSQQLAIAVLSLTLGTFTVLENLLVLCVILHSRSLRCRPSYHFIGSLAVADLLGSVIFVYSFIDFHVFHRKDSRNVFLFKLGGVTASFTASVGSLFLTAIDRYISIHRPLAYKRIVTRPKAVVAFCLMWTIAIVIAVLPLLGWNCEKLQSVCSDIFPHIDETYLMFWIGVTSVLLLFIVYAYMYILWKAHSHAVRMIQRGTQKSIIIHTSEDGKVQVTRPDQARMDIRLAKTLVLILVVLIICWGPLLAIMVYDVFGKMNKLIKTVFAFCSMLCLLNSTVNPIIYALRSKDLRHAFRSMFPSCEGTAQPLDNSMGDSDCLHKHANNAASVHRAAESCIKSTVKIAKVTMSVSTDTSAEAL

| Structure (SMILES) | Ki (Cannabinoid receptor 1 [1]) [nM] | Ratio Ki (Homo sapiens) | Activity (Cannabinoid receptor 1 [2]) [%] | Ki (Cannabinoid receptor 2 [3]) [nM] | Activity (Cannabinoid receptor 2 [4]) [%] | Ki (Cannabinoid receptor 1 [5]) [nM] | Ki (Cannabinoid receptor 2 [6]) [nM] | Activity (Cannabinoid receptor 2 [7]) [%] | Activity [8] [%] |
| --- | --- | --- | --- | --- | --- | --- | --- | --- | --- |
| CCCCCn1cc(C(=O)NC23CC4CC(CC(C4)C2)C3)c(=O)n2nc(-c3cccs3)cc12 | > 10000 | > 1600 | 26 | 6.24 | 102 | > 10000 | 7.52 | 89 | 22 |
| CCCCCn1cc(C(=O)NC23CC4CC(CC(C4)C2)C3)c(=O)n2nc(-c3ccc(Cl)cc3Cl)cc12 | > 10000 | > 333 | 37 | 30 | 112 | > 10000 | 35 | 87 | 40 |
| CCCCCn1cc(C(=O)NC23CC4CC(CC(C4)C2)C3)c(=O)n2nc(-c3ccc(Cl)cc3)cc12 | > 10000 | > 2580 | 13 | 3.88 | 183 | > 10000 | 4.21 | 144 | 10 |
| CCCCCn1cc(C(=O)NC23CC4CC(CC(C4)C2)C3)c(=O)n2nc(C)c(-c3ccccc3)c12 | > 10000 | > 55 | 15 | 181 | 51 | > 10000 | 214 | 34 | 15 |
| CCCCCn1cc(C(=O)NC2CCCCC2)c(=O)n2nc(-c3ccccc3C)cc12 | > 10000 | > 250 | 16 | 40 | 94 | > 10000 | 48 | 73 | 30 |
| CCCCCn1cc(C(=O)NC23CC4CC(CC(C4)C2)C3)c(=O)n2nc(C)c(Br)c12 | > 10000 | > 45 | 1 | 220 | 48 | > 10000 | 272 | 32 | 1 |
| CCCCCn1cc(C(=O)NC2CCCCCC2)c(=O)n2nc(-c3ccccc3Cl)cc12 | > 10000 | > 970 | 35 | 10.3 | 69 | > 10000 | 12.3 | 53 | 42 |
| CCCCCn1cc(C(=O)NC23CC4CC(CC(C4)C2)C3)c(=O)n2nc(C(C)(C)C)cc12 | 612 | 124 | – | 4.95 | 189 | 675 | 5.54 | 114 | – |
| CCCCCn1cc(C(=O)NC23CC4CC(CC(C4)C2)C3)c(=O)n2nc(-c3ccc(C)s3)cc12 | > 10000 | > 862 | 31 | 11.6 | 68 | > 10000 | 12.2 | 38 | 33 |
| CCCCCn1cc(C(=O)NC2CCCCC2)c(=O)n2nc(-c3ccc(C)cc3)cc12 | > 10000 | > 175 | 20 | 57 | 93 | > 10000 | 62 | 63 | 25 |
| CCCCCn1cc(C(=O)NC2CCCCC2)c(=O)n2nc(CC)cc12 | 420 | 40 | – | 10.4 | 146 | 480 | 11.5 | 121 | – |
| CCCCCn1cc(C(=O)NC2CCC(C)CC2)c(=O)n2nc(C)cc12 (configuration not stated) | 2430 | 23 | – | 106 | 67 | 2600 | 120 | 48 | – |
| CCCCCn1cc(C(=O)NC23CC4CC(CC(C4)C2)C3)c(=O)n2nc(C)cc12 | 1120 | 88 | – | 12.7 | 75 | 1460 | 15.3 | 56 | – |
| CCCCCn1cc(C(=O)NC2CCCCC2)c(=O)n2nc(C(C)(C)C)cc12 | 675 | 55 | – | 12.3 | 115 | 720 | 14.2 | 85 | – |
| CCCCCn1cc(C(=O)NC2CCCCCC2)c(=O)n2nc(-c3ccccc3C)cc12 | > 10000 | > 1120 | 34 | 8.93 | 125 | > 10000 | 9.53 | 107 | 45 |
| CCCCCn1cc(C(=O)NC2CCCCCC2)c(=O)n2nc(-c3ccco3)cc12 | > 10000 | > 1520 | 16 | 6.57 | 88 | > 10000 | 7.23 | 42 | 20 |
| CCCCCn1cc(C(=O)NC2CCCCC2)c(=O)n2nc(-c3ccccc3Cl)cc12 | > 10000 | > 212 | 34 | 47 | 55 | > 10000 | 52 | 37 | 40 |
| CCCCCn1cc(C(=O)NC2CCCCC2)c(=O)n2nc(-c3ccc(Cl)cc3Cl)cc12 | > 10000 | > 192 | 38 | 52 | 65 | > 10000 | 60 | 45 | 47 |
| CCCCCn1cc(C(=O)NC23CC4CC(CC(C4)C2)C3)c(=O)n2nc(-c3ccoc3)cc12 | > 10000 | > 990 | 19 | 10.1 | 92 | > 10000 | 12.4 | 56 | 17 |
| CCCCCn1cc(C(=O)NC2CCCCCC2)c(=O)n2nc(C)cc12 | 527 | 51 | – | 10.3 | 63 | 642 | 12.4 | 44 | – |
| CCCCCn1cc(C(=O)NC23CC4CC(CC(C4)C2)C3)c(=O)n2nc(-c3ccccc3C)cc12 | > 10000 | > 3500 | 22 | 2.86 | 184 | > 10000 | 3.21 | 155 | 30 |
| CCCCCn1cc(C(=O)NC2CCCCC2)c(=O)n2nc(-c3ccccc3)cc12 | 702 | 17 | – | 42 | 123 | 750 | 50 | 92 | – |
| CCCCCn1cc(C(=O)NC2CCCCCC2)c(=O)n2nc(-c3ccccc3)cc12 | 825 | 27 | – | 31 | 134 | 900 | 35 | 103 | – |
| CCCCCn1cc(C(=O)NC2CCCCCC2)c(=O)n2nc(CC)cc12 | 200 | 38 | – | 5.22 | 159 | 220 | 5.63 | 137 | – |
| CCCCCn1cc(C(=O)NC2CCCCC2)c(=O)n2nc(C)cc12 | 1280 | 58 | – | 22 | 54 | 1580 | 26 | 42 | – |
| CCCCCn1cc(C(=O)NCc2ccccc2)c(=O)n2nc(C)cc12 | 3290 | 9.2 | – | 358 | 52 | 3690 | 428 | 38 | – |
